pIC50: −log10 of the molar value.
Tests used:
[1] = target: T1, 11-beta-hydroxysteroid dehydrogenase type 2 (Mus musculus, UniProt P51661); assay: Inhibition of mouse 11beta-HSD2 overexpressed in microsomal fraction of HEK293 cells using [3H]-cortisol as substrate by scintillation proximity assay in presence of NAD+
T1 sequence (P51661 whole entry): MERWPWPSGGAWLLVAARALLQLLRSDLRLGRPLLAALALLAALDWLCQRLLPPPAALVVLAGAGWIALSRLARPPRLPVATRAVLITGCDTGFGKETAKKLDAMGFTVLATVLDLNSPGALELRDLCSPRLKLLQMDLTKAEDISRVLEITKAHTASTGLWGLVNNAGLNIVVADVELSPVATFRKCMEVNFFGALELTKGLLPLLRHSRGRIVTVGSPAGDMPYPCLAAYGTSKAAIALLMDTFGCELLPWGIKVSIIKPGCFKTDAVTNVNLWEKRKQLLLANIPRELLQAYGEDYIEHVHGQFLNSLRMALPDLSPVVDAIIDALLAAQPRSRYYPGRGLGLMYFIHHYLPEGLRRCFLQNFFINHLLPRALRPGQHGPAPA
In short: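 Enzyme was murine 11β-HSD2 full-length cDNA in pcDNA3, stably expressed in HEK-293 cells selected with G418 (700 μg/mL). Microsomes from these cells were incubated with [3H]cortisol, NAD+ and compound. Activity was read by scintillation proximity assay and IC50 reported.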

[2] = target: 11-beta-hydroxysteroid dehydrogenase 1 (Mus musculus, UniProt P50172); assay: Inhibition of mouse 11beta-HSD1 overexpressed in microsomal fraction of HEK293 cells assessed as formation of [3H]-cortisol from [3H]-cortisone by scintillation proximity assay in presence of NADPH; type: cell-based
In short: (§1)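 Full-length human or murine 11β-HSD1 cDNA cloned into pcDNA3 and stably transfected into HEK-293 cells, selected with G418 (700 μg/mL). Microsomal fraction used as enzyme source. Microsomes incubated with NADPH, [3H]cortisone and compound. [3H]cortisol product captured by monoclonal antibody on protein A-coated SPA beads and read by scintillation proximity. IC50 reported.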

[3] = target: 11-beta-hydroxysteroid dehydrogenase 1 (Homo sapiens, UniProt P28845); assay: Inhibition of human 11beta-HSD1 overexpressed in microsomal fraction of HEK293 cells assessed as formation of [3H]-cortisol from [3H]-cortisone by scintillation proximity assay in presence of NADPH; type: cell-based; in short: as §1
[4] = target: T2, 11-beta-hydroxysteroid dehydrogenase type 2 (Homo sapiens, UniProt P80365); assay: Inhibition of human 11beta-HSD2 overexpressed in microsomal fraction of HEK293 cells using [3H]-cortisol as substrate by scintillation proximity assay in presence of NAD+
T2 sequence (P80365 whole entry): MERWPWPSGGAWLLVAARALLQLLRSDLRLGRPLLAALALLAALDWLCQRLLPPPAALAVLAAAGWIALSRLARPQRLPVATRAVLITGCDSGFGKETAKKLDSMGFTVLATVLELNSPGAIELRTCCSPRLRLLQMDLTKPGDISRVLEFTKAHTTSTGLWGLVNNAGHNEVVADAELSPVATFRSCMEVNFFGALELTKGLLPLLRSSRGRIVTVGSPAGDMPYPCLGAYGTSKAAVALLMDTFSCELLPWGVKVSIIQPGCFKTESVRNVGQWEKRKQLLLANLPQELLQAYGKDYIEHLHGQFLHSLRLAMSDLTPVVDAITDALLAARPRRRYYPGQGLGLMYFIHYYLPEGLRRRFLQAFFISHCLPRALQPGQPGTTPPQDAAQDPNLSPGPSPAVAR

11-beta-hydroxysteroid dehydrogenase 1 (Mus musculus, UniProt P50172), sequence (P50172 whole entry): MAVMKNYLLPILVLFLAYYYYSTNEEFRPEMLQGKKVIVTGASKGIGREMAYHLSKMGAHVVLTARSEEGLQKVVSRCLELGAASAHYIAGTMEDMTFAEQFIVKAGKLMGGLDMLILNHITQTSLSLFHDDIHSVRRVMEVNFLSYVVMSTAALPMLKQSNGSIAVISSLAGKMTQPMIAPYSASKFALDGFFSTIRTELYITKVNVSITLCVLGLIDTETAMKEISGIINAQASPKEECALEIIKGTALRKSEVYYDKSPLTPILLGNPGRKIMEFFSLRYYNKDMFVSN
11-beta-hydroxysteroid dehydrogenase 1 (Homo sapiens, UniProt P28845), sequence (P28845 whole entry): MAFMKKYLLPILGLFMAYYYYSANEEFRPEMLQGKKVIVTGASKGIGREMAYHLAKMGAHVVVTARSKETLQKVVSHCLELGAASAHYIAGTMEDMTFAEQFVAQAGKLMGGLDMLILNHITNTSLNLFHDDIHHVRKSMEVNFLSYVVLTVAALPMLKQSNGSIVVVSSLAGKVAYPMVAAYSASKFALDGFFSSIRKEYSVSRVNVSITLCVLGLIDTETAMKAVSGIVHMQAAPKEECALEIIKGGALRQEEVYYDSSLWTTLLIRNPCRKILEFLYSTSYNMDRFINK

**Q.** How did the pIC50 [1] turn out when `CO[C@@H]1CC(=O)[C@]2(C)[C@@H]1[C@H](O)C[C@@H]1[C@@]3(C)CC[C@H](O)C(C)(C)[C@@H]3CC[C@]12C` was run?
**A.** 3.54

**Q.** And the pIC50 [2]?
**A.** 5.55

**Q.** What about the pIC50 [3] of the same compound?
**A.** 6.71

**Q.** What does the source list for `CC1(C)[C@@H](O)CC[C@]2(C)[C@H]3C[C@@H](O)[C@@H]4C=CC(=O)[C@@]4(C)[C@]3(C)CC[C@@H]12`?
**A.** pIC50 [1]: < 3.00; pIC50 [2]: 5.54; pIC50 [3]: 6.40; pIC50 [4]: 3.55

**Q.** What does the source list for `CO[C@@H]1CC(=O)[C@]2(C)[C@@H]1[C@H](OC(C)=O)C[C@@H]1[C@@]3(C)CC[C@H](O)C(C)(C)[C@@H]3CC[C@]12C`?
**A.** pIC50 [1]: 3.81; pIC50 [2]: 5.48; pIC50 [3]: 7.82

**Q.** How did the pIC50 [1] turn out when `CC(=O)O[C@@H]1C[C@@H]2[C@@]3(C)CC[C@H](O)C(C)(C)[C@@H]3CC[C@@]2(C)[C@]2(C)C(=O)C[C@@H](O)[C@@H]12` was run?
**A.** < 3.00

**Q.** What about the pIC50 [2] of the same compound?
**A.** 5.33

**Q.** What about the pIC50 [3] of the same compound?
**A.** 7.12

**Q.** `CC(=O)O[C@@H]1C[C@@H]2[C@@]3(C)CC[C@H](O)C(C)(C)[C@@H]3CC[C@@]2(C)[C@]2(C)C(=O)C=C[C@@H]12` was tested. Which pIC50 [1] did it give?
**A.** 3.66

**Q.** What about the pIC50 [2] of the same compound?
**A.** 5.14

**Q.** What about the pIC50 [3] of the same compound?
**A.** 7.47

— ChEMBL document CHEMBL3421600, “Hupehenols A-E, selective 11β-hydroxysteroid dehydrogenase type 1 (11β-HSD1) inhibitors from Viburnum hupehense” (J Nat Prod, 2015)
